Laboratory results reported in ChEMBL document CHEMBL3352791, “Thioaryl naphthylmethanone oxime ether analogs as novel anticancer agents” (J Med Chem, 2014).
Activity calls are given as the source filed them. The calls are words filed in the database; no cut-off is given here.

Key:
[1] = test system: MDA-MB-231; assay: Antiproliferative activity against human […] cells assessed as growth recovery treated up to 5 uM for 24 hrs followed by maintained in drug free medium for 72 hrs by MTT assay; format: functional
[2] = test system: MCF7; assay: Cell cycle arrest in human […] cells assessed as accumulation at G2 phase at 5 uM by propidium iodide staining by FACS analysis (reference value: 10.96%); format: functional
[3] = test system: MDA-MB-231; assay: Cell cycle arrest in human […] cells assessed as accumulation at subG1 phase at 2.5 uM by propidium iodide staining by FACS analysis (reference value: 0.3%); format: functional
[4] = in vitro; conditions: human, MCF10A cells versus
[5] = test system: MCF7; assay: Cell cycle arrest in human […] cells assessed as accumulation at G1 phase at 7.5 uM by propidium iodide staining by FACS analysis (reference value: 62.88%); format: functional
[6] = Antiproliferative activity against mouse NIH/3T3 cells after 24 hrs by MTT assay; format: functional, cell-based; conditions: NIH3T3, 24 h
Method in brief: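 MTT viability: cells seeded at 1×10^4 per well in DMEM with 10% FBS, left to adhere overnight, then serum-starved 4 h. Compounds were given at a range of doses, with 0.1% DMSO vehicle as control. EC50 was taken from dose-response curves spanning 100nM-50µM. Data are mean ± SEM from at least three independent experiments.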

[7] = test system: MCF7; assay: Antiproliferative activity against human ER-negative MCF7 cells after 72 hrs by MTT assay; format: functional, cell-based; conditions: MCF7, 72 h
[8] = test system: MDA-MB-231; assay: Cell cycle arrest in human […] cells assessed as accumulation at S phase at 2.5 uM by propidium iodide staining by FACS analysis (reference value: 13.72%); format: functional
[9] = test system: MCF7; assay: Induction of apoptosis in human […] cells assessed as increase in Bax to Bcl2 ratio at 5 uM after 24 hrs by immunoblotting analysis; format: functional, cell-based
Method in brief: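 Immunoblot of Bax and Bcl-2 in cell lysates, loading normalized to actin; mean ± SEM, three independent experiments.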

[10] = test system: MDA-MB-231; assay: Induction of PTEN expression in human MDA-MB-231 cells at 1 uM after 24 hrs by qPCR analysis; format: functional, cell-based
Method in brief: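 qPCR on MDA-MB-231 cells treated with 1µM compound; GAPDH as internal control.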

[11] = molecular target: Phosphodiesterase 4 (Homo sapiens) (UniProt P27815+Q08499+Q07343+Q08493); assay: Inhibition of PDE4 CAT (unknown origin) activity at 1 to 10 uM; format: protein assay
Method in brief: (§1)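 Recombinant PDE isoform activity was read by fluorescence polarization. A binding reagent complexes with the nucleotide monophosphate that the phosphodiesterase generates from cAMP/cGMP, and this raises the polarization of the labelled substrate. Reference standards were PDE1A3 10µM IBMX, PDE2A3 1nM BAY 60-7550, PDE3CAT 1µM cilostazol, PDE4CAT rolipram, PDE5CAT 0.1µM sildenafil, PDE7A […], PDE8A1 10µM BRL-50481, PDE9A1 1µM SB 36216 and PDE11A1 dipyridamole.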

[12] = test system: MDA-MB-231; assay: Effect on intracellular calcium level in human MDA-MB-231 cells at 1 to 25 uM by flow cytometry; format: functional, cell-based
Method in brief: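 Trypsinized cells washed in PBS (pH 7.4), loaded with Fluo-4AM 45 min in HBSS, washed and resuspended in calcium-free HBSS; baseline fluorescence read 2 min by flow cytometry, then 7 min after compound addition.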

[13] = molecular target: Epidermal growth factor receptor (Homo sapiens) (UniProt P00533); assay: Inhibition of EGF-induced EGFR phosphorylation at Tyr1045 in human MCF7 cells at 1 uM by ELISA; format: cell-based
Epidermal growth factor receptor (Homo sapiens), sequence (P00533 whole entry): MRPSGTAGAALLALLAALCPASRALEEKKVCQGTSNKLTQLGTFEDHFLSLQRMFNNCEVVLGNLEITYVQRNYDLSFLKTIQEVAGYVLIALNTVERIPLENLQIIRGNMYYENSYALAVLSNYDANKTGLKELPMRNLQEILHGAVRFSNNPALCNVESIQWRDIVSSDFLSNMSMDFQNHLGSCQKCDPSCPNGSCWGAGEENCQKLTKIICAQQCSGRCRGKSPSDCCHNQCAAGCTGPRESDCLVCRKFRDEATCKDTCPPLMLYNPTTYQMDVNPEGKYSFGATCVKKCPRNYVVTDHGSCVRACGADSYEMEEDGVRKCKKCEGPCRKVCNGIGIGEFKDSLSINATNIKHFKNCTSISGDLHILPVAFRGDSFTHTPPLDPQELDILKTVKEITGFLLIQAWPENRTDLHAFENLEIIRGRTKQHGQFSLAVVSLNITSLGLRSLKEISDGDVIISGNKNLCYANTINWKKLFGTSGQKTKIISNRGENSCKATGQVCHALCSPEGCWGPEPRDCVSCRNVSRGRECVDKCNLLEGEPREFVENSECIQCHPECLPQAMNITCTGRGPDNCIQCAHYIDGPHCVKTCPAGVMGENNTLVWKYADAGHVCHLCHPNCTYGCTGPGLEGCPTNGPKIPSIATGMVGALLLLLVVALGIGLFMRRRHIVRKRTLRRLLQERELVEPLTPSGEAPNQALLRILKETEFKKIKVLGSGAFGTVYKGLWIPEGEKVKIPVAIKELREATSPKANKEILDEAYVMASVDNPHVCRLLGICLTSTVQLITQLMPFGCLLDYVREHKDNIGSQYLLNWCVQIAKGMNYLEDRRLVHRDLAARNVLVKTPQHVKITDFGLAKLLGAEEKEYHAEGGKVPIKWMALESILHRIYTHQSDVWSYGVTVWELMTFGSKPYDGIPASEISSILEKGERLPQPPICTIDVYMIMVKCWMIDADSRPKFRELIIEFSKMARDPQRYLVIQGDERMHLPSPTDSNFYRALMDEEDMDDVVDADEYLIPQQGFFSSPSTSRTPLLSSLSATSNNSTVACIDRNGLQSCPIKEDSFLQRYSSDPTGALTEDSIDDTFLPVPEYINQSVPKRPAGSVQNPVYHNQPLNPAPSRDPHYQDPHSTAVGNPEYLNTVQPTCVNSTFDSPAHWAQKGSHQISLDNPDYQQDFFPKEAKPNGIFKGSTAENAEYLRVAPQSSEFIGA

[14] = test system: MDA-MB-231; assay: Induction of apoptosis in human […] cells assessed as caspase 9 activation at 2.5 to 7.5 uM by Caspase-Glo assay; format: functional, cell-based
Method in brief: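 Caspase-8, -9 and -3 activities measured with Caspase-Glo 8, 9 and 3 kits; mean ± SEM from three independent experiments.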

[15] = molecular target: Epidermal growth factor receptor (Homo sapiens) (UniProt P00533); assay: Inhibition of EGF-induced EGFR phosphorylation at Tyr1045 in human MDA-MB-231 cells at 1 uM by ELISA; format: cell-based
[16] = test system: MCF7; assay: Antitumor activity against human MCF7 cells xenografted in NIH-3 mouse assessed as effect on tumor volume at 8 mg/kg, po for 29 days relative to control; format: functional, organism-based; set-up: dose 8 mg/kg
Method in brief: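 MCF-7 cells (5x10^6 in 100μl PBS) injected intraperitoneally into NIH-III nude mice; after tumor induction, groups of n=10 dosed orally daily for 29 days at 8 or 16 mg/kg/day in 1% carboxymethyl cellulose (vehicle controls). Tumor diameter by vernier calipers every third day; volume = π/6×d³ (d mean diameter).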

[17] = molecular target: Dual specificity calcium/calmodulin-dependent 3',5'-cyclic nucleotide phosphodiesterase 1A (Homo sapiens) (UniProt P54750); assay: Inhibition of PDE1A3 (unknown origin) activity at 1 to 10 uM; method in brief: as §1
Dual specificity calcium/calmodulin-dependent 3',5'-cyclic nucleotide phosphodiesterase 1A (Homo sapiens), sequence (P54750 whole entry): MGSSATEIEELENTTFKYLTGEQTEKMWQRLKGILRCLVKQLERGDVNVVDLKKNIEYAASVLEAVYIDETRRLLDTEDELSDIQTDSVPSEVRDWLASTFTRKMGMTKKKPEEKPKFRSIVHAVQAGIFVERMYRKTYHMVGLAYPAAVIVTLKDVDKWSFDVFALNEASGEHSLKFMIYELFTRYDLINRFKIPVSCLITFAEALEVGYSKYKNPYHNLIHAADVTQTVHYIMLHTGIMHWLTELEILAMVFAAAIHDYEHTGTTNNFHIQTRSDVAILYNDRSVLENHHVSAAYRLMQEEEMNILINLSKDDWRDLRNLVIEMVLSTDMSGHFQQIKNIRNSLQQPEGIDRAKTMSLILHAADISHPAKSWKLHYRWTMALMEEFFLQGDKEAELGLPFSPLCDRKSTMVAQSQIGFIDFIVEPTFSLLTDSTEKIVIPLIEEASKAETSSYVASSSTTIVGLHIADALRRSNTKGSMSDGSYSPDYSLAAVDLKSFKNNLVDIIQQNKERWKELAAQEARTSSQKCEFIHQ

[18] = molecular target: Mitogen-activated protein kinase; ERK1/ERK2 (Homo sapiens) (UniProt P27361+P28482); assay: Inhibition of EGF-induced ERK1/2 phosphorylation in human MCF7 cells at 1 uM by ELISA; format: cell-based
[19] = test system: MDA-MB-231; assay: Inhibition of CDC42 protein expression in human MDA-MB-231 cells at 1 uM after 24 hrs by ELISA; format: functional, cell-based
Method in brief: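 MDA-MB-231 cells treated at 1µM for 24 h. CDC42 protein measured with a G-LISA ELISA kit.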

[20] = test system: Mast/stem cell growth factor receptor Kit (Homo sapiens), P10721 [D816H]; assay: Inhibition of cKit D816H mutant (unknown origin) at 10 uM
Mast/stem cell growth factor receptor Kit (Homo sapiens), P10721 [D816H], sequence (P10721 whole entry D816H): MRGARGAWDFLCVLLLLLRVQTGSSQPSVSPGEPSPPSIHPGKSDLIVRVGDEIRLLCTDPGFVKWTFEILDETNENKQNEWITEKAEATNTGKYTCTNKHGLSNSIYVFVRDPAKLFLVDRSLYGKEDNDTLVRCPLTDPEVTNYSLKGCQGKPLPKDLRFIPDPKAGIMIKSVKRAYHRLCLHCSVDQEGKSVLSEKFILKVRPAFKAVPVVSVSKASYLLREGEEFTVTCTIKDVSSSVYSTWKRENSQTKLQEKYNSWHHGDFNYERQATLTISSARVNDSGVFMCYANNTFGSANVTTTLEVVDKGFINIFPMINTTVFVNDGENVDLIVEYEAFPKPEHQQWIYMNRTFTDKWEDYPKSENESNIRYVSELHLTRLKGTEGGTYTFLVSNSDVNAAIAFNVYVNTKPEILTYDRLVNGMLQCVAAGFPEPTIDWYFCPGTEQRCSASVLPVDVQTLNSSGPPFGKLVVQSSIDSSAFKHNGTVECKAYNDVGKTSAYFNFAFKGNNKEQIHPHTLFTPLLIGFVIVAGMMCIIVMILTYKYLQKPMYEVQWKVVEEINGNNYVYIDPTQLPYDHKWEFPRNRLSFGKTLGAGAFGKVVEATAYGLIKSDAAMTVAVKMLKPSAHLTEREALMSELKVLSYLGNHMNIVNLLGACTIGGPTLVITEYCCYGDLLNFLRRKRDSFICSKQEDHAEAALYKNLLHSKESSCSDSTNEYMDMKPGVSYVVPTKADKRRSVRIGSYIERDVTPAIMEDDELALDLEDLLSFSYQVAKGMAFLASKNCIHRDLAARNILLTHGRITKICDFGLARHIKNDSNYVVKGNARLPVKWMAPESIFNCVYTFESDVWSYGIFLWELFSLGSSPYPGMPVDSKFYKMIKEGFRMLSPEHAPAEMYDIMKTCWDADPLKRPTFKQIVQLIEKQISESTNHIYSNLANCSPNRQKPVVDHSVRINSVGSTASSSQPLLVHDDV
Method in brief: (§2)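 Cell-free kinase profiling was run as a standard 33P-ATP-based in vitro kinase assay.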

[21] = test system: MDA-MB-231; assay: Cytotoxicity against human […] cells assessed as cell viability at 5 uM by MTT assay in presence of z-LEHD-FMK caspase-9 inhibitor; format: functional, cell-based
Method in brief: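 Cells seeded 1×10^4/well in DMEM with 10% FBS, adhered overnight, serum-starved 4 h; pre-incubated 2 h with Z-IETD-FMK or Z-LEHD-FMK (10µM each), then 5μM compound for a further 24 h; viability by MTT.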

[22] = molecular target: Signal transducer and activator of transcription 3 (Homo sapiens) (UniProt P40763); assay: Inhibition of basal level STAT3 phosphorylation in human MDA-MB-231 cells at 1 uM by ELISA; format: cell-based
Signal transducer and activator of transcription 3 (Homo sapiens), sequence (P40763 whole entry): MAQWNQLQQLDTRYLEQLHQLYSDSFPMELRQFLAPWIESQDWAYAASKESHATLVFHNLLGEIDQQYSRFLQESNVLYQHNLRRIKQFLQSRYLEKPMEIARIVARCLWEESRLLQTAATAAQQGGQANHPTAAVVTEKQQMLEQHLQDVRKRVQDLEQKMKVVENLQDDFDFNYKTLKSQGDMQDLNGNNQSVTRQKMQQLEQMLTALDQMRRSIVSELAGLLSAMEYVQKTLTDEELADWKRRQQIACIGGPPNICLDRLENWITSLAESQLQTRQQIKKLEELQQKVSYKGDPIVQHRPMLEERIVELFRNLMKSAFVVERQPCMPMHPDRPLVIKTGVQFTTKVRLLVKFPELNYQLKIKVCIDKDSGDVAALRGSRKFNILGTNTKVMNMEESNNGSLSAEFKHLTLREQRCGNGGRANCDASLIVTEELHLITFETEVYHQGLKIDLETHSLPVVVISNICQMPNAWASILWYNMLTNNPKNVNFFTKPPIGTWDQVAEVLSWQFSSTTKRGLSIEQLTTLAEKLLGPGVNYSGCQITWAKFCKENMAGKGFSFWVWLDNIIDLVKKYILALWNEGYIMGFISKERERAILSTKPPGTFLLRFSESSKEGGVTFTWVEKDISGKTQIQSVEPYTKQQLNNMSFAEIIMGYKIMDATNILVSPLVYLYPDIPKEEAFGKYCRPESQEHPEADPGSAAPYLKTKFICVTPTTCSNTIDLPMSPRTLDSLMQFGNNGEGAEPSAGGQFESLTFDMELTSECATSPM

[23] = molecular target: Ribosomal protein S6 kinase beta-1 (Homo sapiens) (UniProt P23443); assay: Inhibition of p70S6K (unknown origin) at 10 uM; method in brief: as §2
Ribosomal protein S6 kinase beta-1 (Homo sapiens), sequence (P23443 whole entry, looked up): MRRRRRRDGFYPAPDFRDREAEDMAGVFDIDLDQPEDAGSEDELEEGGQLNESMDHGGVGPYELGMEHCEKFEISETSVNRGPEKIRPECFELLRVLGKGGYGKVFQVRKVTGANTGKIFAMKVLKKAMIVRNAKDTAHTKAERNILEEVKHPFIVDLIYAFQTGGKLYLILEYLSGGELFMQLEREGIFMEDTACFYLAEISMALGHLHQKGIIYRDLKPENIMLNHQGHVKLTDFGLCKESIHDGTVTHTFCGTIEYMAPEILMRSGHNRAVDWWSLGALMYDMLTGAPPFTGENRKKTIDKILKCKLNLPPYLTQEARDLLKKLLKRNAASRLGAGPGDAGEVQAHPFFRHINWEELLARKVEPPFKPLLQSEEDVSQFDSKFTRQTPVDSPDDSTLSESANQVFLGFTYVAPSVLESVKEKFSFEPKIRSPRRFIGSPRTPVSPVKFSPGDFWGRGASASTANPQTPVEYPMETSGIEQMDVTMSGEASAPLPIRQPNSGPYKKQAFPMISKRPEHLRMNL

[24] = molecular target: Dual 3',5'-cyclic-AMP and -GMP phosphodiesterase 11A (Homo sapiens) (UniProt Q9HCR9); assay: Inhibition of PDE11A1 (unknown origin) activity at 1 to 10 uM; method in brief: as §1
[25] = molecular target: Plasminogen activator inhibitor 1 (Homo sapiens) (UniProt P05121); assay: Inhibition of basal level PAI-1 phosphorylation in human MDA-MB-231 cells at 1 uM by ELISA; format: cell-based
Plasminogen activator inhibitor 1 (Homo sapiens), sequence (P05121 whole entry): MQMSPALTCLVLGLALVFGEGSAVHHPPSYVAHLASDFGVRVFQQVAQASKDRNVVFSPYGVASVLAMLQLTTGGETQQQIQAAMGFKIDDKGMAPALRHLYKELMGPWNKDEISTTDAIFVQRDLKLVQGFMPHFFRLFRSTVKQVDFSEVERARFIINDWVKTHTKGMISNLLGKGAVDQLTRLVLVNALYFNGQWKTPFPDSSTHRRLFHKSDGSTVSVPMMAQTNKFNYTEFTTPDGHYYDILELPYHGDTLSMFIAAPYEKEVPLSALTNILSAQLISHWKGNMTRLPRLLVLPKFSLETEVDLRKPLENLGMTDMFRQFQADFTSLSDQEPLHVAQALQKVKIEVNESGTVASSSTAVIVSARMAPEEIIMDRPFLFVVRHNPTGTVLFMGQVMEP

[26] = molecular target: Induced myeloid leukemia cell differentiation protein Mcl-1 (Homo sapiens) (UniProt Q07820); assay: Inhibition of basal level Mcl1 phosphorylation in human MDA-MB-231 cells at 1 uM by ELISA; format: cell-based
Induced myeloid leukemia cell differentiation protein Mcl-1 (Homo sapiens), sequence (Q07820 whole entry): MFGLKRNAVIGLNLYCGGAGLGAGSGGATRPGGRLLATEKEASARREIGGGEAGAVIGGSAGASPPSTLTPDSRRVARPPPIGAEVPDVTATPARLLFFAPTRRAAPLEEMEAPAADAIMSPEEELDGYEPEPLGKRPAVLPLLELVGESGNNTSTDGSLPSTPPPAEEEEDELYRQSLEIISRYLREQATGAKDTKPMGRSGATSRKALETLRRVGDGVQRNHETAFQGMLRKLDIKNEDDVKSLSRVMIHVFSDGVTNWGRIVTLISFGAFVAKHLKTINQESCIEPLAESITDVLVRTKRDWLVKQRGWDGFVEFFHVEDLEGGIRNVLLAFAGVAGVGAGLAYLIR

Question: Which results are given for `CCN(CC)CCO/N=C(\c1ccc(SC)cc1)c1cccc2ccccc12.O=C(O)C(=O)O`?
Answer: Activity [1]: 20%; Activity [2]: 11.48%; Activity [3]: 0.99%; selectivity ratio [4]: 16.6; Activity [5]: 85.99%; IC50 [6]: > 20000 nM; EC50 [7]: 3000 nM; Activity [8]: 13.65%

Question: For `CCN(CC)CCO/N=C(\c1ccc(SC)cc1)c1cccc2ccccc12`, which Activity [9] is on record?
Answer: Active

Question: What about the Activity [10] of the same compound?
Answer: Active

Question: And the inhibition [11]?
Answer: inactive

Question: And the Activity [12]?
Answer: inactive

Question: And the inhibition [13]?
Answer: Active

Question: And the Activity [14]?
Answer: Active

Question: What about the inhibition [15] of the same compound?
Answer: Active

Question: What about the inhibition [16] of the same compound?
Answer: inactive

Question: What about the inhibition [17] of the same compound?
Answer: inactive

Question: What about the inhibition [18] of the same compound?
Answer: Active

Question: And the inhibition [19]?
Answer: Active

Question: What about the inhibition [20] of the same compound?
Answer: inactive

Question: And the Activity [21]?
Answer: inactive

Question: And the inhibition [22]?
Answer: inactive

Question: What about the inhibition [23] of the same compound?
Answer: inactive

Question: And the inhibition [24]?
Answer: inactive

Question: And the inhibition [25]?
Answer: Active

Question: And the inhibition [26]?
Answer: Active
